Laboratory results from the array DNA melting data of Ke et al. (doi:10.1101/2024.01.08.574731).

What was measured:
[1] = folding enthalpy; higher = less favourable; fluorescence melt of hairpins on a sequencing array, two-state fit; conditions: sodium 0.088 M
Outline: (§1)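 Library hairpins on a sequenced MiSeq flow cell carried annealed Cy3 and quencher oligos, and their Cy3 fluorescence was imaged in 50 mM Na-HEPES pH 8.0 with 25 mM NaCl, in 2.5 °C steps up to 60 °C. Signals were normalised to Cy3 before quenching and to control constructs. Melting temperature and folding enthalpy were obtained from bootstrapped two-state fits, combined by inverse-variance weighting across four replicates, and the fitted temperatures were then raised by 9.35 °C to match UV melts.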

[2] = melting temperature; fluorescence melt of hairpins on a sequencing array, two-state fit, raised by 9.35 °C to match UV melts; conditions: sodium 0.088 M
Outline: as §1

Sequence | folding enthalpy [1] | Tm [2]
GGCAGGGCGAAAGCCGCC (((..(((....)))))) | -18.4 kcal/mol | 63.3 °C
GGCAGGGGAAACCCCGCC (((.(((....))).))) | -35.7 kcal/mol | 57 °C
GGCAGGGGAAACCCTACC ((.((((....)))).)) | -26.6 kcal/mol | 43.7 °C
GGCAGGGGAAACTCTGCC (((((.(....).))))) | -48.5 kcal/mol | 57 °C
GGCAGTACGAAAGTAGCC (((..(((....)))))) | -21.6 kcal/mol | 44.9 °C
GGCAGTGGAAACACCGCC (((.(((....))).))) | -27.1 kcal/mol | 50.6 °C
GGCAGTGGAAACACTACC ((.((((....)))).)) | -29.7 kcal/mol | 43.4 °C
GGCATAGGAAACTATGTC (.(((((....))))).) | -35 kcal/mol | 45.7 °C
GGCATAGGAAACTGTGCC ((((.((....)).)))) | -45.3 kcal/mol | 53.7 °C
GGCATAGGAAACTGTGTC (.((.((....)).)).) | -23.9 kcal/mol | 33.5 °C
GGCATCGAAAGATAGGCC ((((((....)))..))) | -27.2 kcal/mol | 46 °C
GGCATCGAAAGATTCGCC ((((((....)))..))) | -25.4 kcal/mol | 36.5 °C
GGCATCGGAAACGGTGCC ((((.((....)).)))) | -29.8 kcal/mol | 60.5 °C
GGCATGGAAACATGCC ((((((....)))))) | -34.9 kcal/mol | 67.3 °C
GGCATGGCGAAAGCCGCC (((..(((....)))))) | -16 kcal/mol | 59.4 °C
GGCATGGGAAACCGTGCC ((((.((....)).)))) | -33.2 kcal/mol | 62.7 °C
GGCATGGGAAACCGTGTC (.((.((....)).)).) | -33.7 kcal/mol | 43.3 °C
GGCATGGGAAACTATGCC (((((.(....).))))) | -38.9 kcal/mol | 53.6 °C
GGCATGTCGAAAGACGCC (((..(((....)))))) | -25.2 kcal/mol | 52.1 °C
GGCATTCCGAAAGGAGCC (((..(((....)))))) | -23.4 kcal/mol | 43.1 °C
GGCATTCGAAAGAAGCC (((.(((....)))))) | -25 kcal/mol | 48.5 °C
GGCATTGGAAACAATGTC (.(((((....))))).) | -31.9 kcal/mol | 48.1 °C
GGCATTGGAAACAGTGCC ((((.((....)).)))) | -43 kcal/mol | 52.2 °C

Sequence | folding enthalpy [1] | Tm [2]
GGCCAAGGAAACTTGGTC (.(((((....))))).) | -35.1 kcal/mol | 53.3 °C
GGCCAATCGAAAGATGCC (((..(((....)))))) | -23.9 kcal/mol | 42.9 °C
GGCCACCGAAAGGTGCC (((.(((....)))))) | -15.8 kcal/mol | 60.8 °C
GGCCACGAAAGTGGAGCC ((((((....)))..))) | -15.5 kcal/mol | 53.9 °C
GGCCACGAAAGTGGGGCC ((((((....)))..))) | -14.2 kcal/mol | 60.3 °C
GGCCACGAAAGTGGTGCC ((((((....)))..))) | -12.7 kcal/mol | 49.9 °C
GGCCACGAAAGTGTGGCC ((((((....)))..))) | -33.6 kcal/mol | 68.5 °C
GGCCACGAAAGTGTTGCC ((((((....)))..))) | -16.7 kcal/mol | 49.9 °C
GGCCACTCGAAAGAGGCC (((..(((....)))))) | -27.7 kcal/mol | 52.3 °C
GGCCAGGGAAACCTGACC ((.((((....)))).)) | -34.4 kcal/mol | 48.3 °C
GGCCATACGAAAGTAGCC (((..(((....)))))) | -20.6 kcal/mol | 38.7 °C
GGCCATGCGAAAGCAGCC (((..(((....)))))) | -17.1 kcal/mol | 48.4 °C
GGCCCAGGAAACCAGGCC ((((..(....)..)))) | -31.6 kcal/mol | 47 °C
GGCCCAGGAAACTGGACC ((.((((....)))).)) | -32.8 kcal/mol | 50.5 °C
GGCCCCCGAAAGGGAGCC (((.(((....))).))) | -27.1 kcal/mol | 66.8 °C
GGCCCCCGAAAGGGTGCC (((.(((....))).))) | -27.9 kcal/mol | 64.5 °C
GGCCCCGAAAGGGTCGCC ((((((....)))..))) | -16.1 kcal/mol | 55.5 °C
GGCCCCGAAAGGGTGCC ((((((....))).))) | -23.3 kcal/mol | 66.1 °C
GGCCCCGCGAAAGCGGCC (((..(((....)))))) | -9.49 kcal/mol | 41 °C
GGCCCGCGAAAGCGAGCC (((.(((....))).))) | -31.3 kcal/mol | 67.2 °C
GGCCCGGGAAACCAGGCC ((((.((....)).)))) | -37.9 kcal/mol | 55.3 °C
GGCCCGTCGAAAGACGCC (((..(((....)))))) | -8.97 kcal/mol | 37 °C
GGCCCTCGAAAGAGAGCC (((.(((....))).))) | -46.6 kcal/mol | 53.3 °C

Sequence | folding enthalpy [1] | Tm [2]
GGCCGACCGAAAGGTGCC (((..(((....)))))) | -25.5 kcal/mol | 49.5 °C
GGCCGACGAAAGTCCGCC (((.(((....))).))) | -39 kcal/mol | 55.1 °C
GGCCGAGGAAACTCAGCC (((.(((....))).))) | -32 kcal/mol | 46.4 °C
GGCCGAGGAAACTTGGCC ((((.((....)).)))) | -49.1 kcal/mol | 59.4 °C
GGCCGCGAAAGCGCAGCC ((((((....)))..))) | -20.7 kcal/mol | 58.4 °C
GGCCGCTCGAAAGAGGCC (((..(((....)))))) | -48.5 kcal/mol | 56.5 °C
GGCCGGCGAAAGCCAGCC (((.(((....))).))) | -22.4 kcal/mol | 68.1 °C
GGCCGGCGAAAGCCCGCC (((.(((....))).))) | -29.9 kcal/mol | 59.7 °C
GGCCGGGGAAACCCAGCC (((.(((....))).))) | -42.6 kcal/mol | 51.7 °C
GGCCGTACGAAAGTAGCC (((..(((....)))))) | -22.6 kcal/mol | 42.3 °C
GGCCGTCGAAAGACTGCC (((.(((....))).))) | -42.8 kcal/mol | 56.8 °C
GGCCTAACGAAAGTTGCC (((..(((....)))))) | -20.9 kcal/mol | 38.7 °C
GGCCTCCCGAAAGGGGCC (((..(((....)))))) | -18.7 kcal/mol | 59.1 °C
GGCCTCCGAAAGGAGCC (((.(((....)))))) | -16.5 kcal/mol | 62.4 °C
GGCCTCCGAAAGGATGCC (((.(((....))).))) | -37.2 kcal/mol | 56.5 °C
GGCCTCGAAAGAGACGCC ((((((....)))..))) | -24.3 kcal/mol | 47.7 °C
GGCCTCGAAAGAGAGCC ((((((....))).))) | -37.5 kcal/mol | 58.1 °C
GGCCTCGAAAGAGAGGCC ((((((....)))..))) | -29.1 kcal/mol | 66.9 °C
GGCCTCGAAAGAGTAGCC ((((((....)))..))) | -25.9 kcal/mol | 49.2 °C
GGCCTCGAAAGAGTCGCC ((((((....)))..))) | -23.3 kcal/mol | 45 °C
GGCCTCGAAAGAGTTGCC ((((((....)))..))) | -17.2 kcal/mol | 45.5 °C
GGCCTGCGAAAGCACGCC (((.(((....))).))) | -37.6 kcal/mol | 53.4 °C
GGCCTGGGAAACCGGGCC ((((.((....)).)))) | -30.6 kcal/mol | 66.3 °C

Sequence | folding enthalpy [1] | Tm [2]
GGCCTTCGAAAGAAGCC (((.(((....)))))) | -27.6 kcal/mol | 51.4 °C
GGCCTTGGAAACAGGGTC (.((.((....)).)).) | -25 kcal/mol | 37.6 °C
GGCGACGAAAGTCAAGCC ((((((....)))..))) | -39.6 kcal/mol | 54.7 °C
GGCGACGAAAGTCAGGCC ((((((....)))..))) | -31.3 kcal/mol | 55.5 °C
GGCGACGAAAGTCCAGCC ((((((....)))..))) | -27.1 kcal/mol | 51.1 °C
GGCGACGAAAGTCCTGCC ((((((....)))..))) | -20.4 kcal/mol | 46 °C
GGCGACGAAAGTCGGGCC ((((((....)))..))) | -11 kcal/mol | 53.3 °C
GGCGACGCGAAAGCGGCC (((..(((....)))))) | -11.1 kcal/mol | 57.6 °C
GGCGAGCCGAAAGGCGCC (((..(((....)))))) | -13.1 kcal/mol | 65 °C
GGCGAGGCGAAAGCCGCC (((..(((....)))))) | -17.3 kcal/mol | 66.9 °C
GGCGAGGGAAACTTCGCC (((((.(....).))))) | -50.1 kcal/mol | 57.4 °C
GGCGATCGAAAGATAGCC (((.(((....))).))) | -47 kcal/mol | 58 °C
GGCGATGGAAACATCACC ((.((((....)))).)) | -30.3 kcal/mol | 46.2 °C
GGCGCAACGAAAGTTGCC (((..(((....)))))) | -8.29 kcal/mol | 47 °C
GGCGCACGAAAGTGGCC (((.(((....)))))) | -18.3 kcal/mol | 59.9 °C
GGCGCAGGAAACCACGCC ((((..(....)..)))) | -35.3 kcal/mol | 47.3 °C
GGCGCAGGAAACTGCGTC (.(((((....))))).) | -20.6 kcal/mol | 66.1 °C
GGCGCCGAAAGGCAGGCC ((((((....)))..))) | -25.1 kcal/mol | 64.9 °C
GGCGCCGAAAGGCCTGCC ((((((....)))..))) | -16.6 kcal/mol | 50.8 °C
GGCGCCGAAAGGCGAGCC ((((((....)))..))) | -11.4 kcal/mol | 57.6 °C
GGCGCCGAAAGGCTCGCC ((((((....)))..))) | -19.1 kcal/mol | 54.5 °C
